From ChEMBL document CHEMBL1129356, “Novel 3,7-diheterabicyclo[3.3.1]nonanes that possess predominant class III antiarrhythmic activity in 1-4 day post infarction dog models: X-ray diffraction analysis of 3-[4-(1H-imidazol-1-yl)benzoyl]-7-isopropyl-3,7-diazabicyclo[3.3.1]nona ne dihydroperchlorate” (1996)
Activity calls are given as the source filed them.

Key:
Canis familiaris [1] = assay: Antiarrhythmic property A-V nodal conduction time(post drug) is compared to lidocaine(2) using doses(3 and 6 mg/kg); assay type: functional, Canis lupus familiaris, Heart
Method in brief: (§1)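 Mongrel dogs (about 12–25 kg), 1–4 days after coronary occlusion infarction, under sodium pentobarbital (~30 mg/kg) with 12-lead ECG monitoring. Agents and lidocaine were given iv at 3 and 6 mg/kg. Programmed ventricular stimulation was applied at baseline, about 2–5 min after each dose, and at 30 min. SVT was defined as ≥250 beats/min lasting ≥30 s. Pre means drug-free; post means after dosing.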

Canis familiaris [2] = assay: Antiarrhythmic property is compared to lidocaine(2) using doses(3 and 6 mg/kg). Time required for the ventricular myocardium to undergo depolarization and repolarization ((post drug); assay type: functional, Canis lupus familiaris; method in brief: as §1
Canis familiaris [3] = assay: Antiarrhythmic property is compared to lidocaine(2) using doses(3 and 6 mg/kg). Time required for the ventricular myocardium to undergo depolarization and repolarization (drug free); assay type: functional, Canis lupus familiaris; method in brief: as §1
Canis familiaris [4] = assay: Antiarrhythmic property A-V nodal conduction time(drug free) is compared to lidocaine(2) using doses(3 and 6 mg/kg); assay type: functional, Canis lupus familiaris, Heart; method in brief: as §1
Canis familiaris [5] = assay: Antiarrhythmic property Heart rate (drug free) is compared to Lidocaine using doses (3 and 6 mg/kg).; assay type: functional, Canis lupus familiaris
Method in brief: (§2)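 Mongrel dogs (~12–25 kg), 1–4 days after coronary occlusion leaving a surviving epicardial rim, anesthetized with sodium pentobarbital (~30 mg/kg). 12-lead ECG monitored throughout. Agent given iv at 3 and 6 mg/kg. Parameters recorded before (drug free) and after dosing. Programmed electrical stimulation tested SVT inducibility (≥250 beats/min, ≥30 s) at baseline, ~2–5 min after each dose, and at 30 min.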

Canis familiaris [6] = assay: Antiarrhythmic property Heart rate (post drug) is compared to Lidocaine using doses(3 and 6 mg/kg). system.; assay type: functional, Canis lupus familiaris; method in brief: as §2
Canis familiaris [7] = assay: Antiarrhythmic property Mean blood pressure (drug free) is compared to Lidocaine using doses(3 and 6 mg/kg).; assay type: functional, Canis lupus familiaris; method in brief: as §2
Canis familiaris [8] = assay: Antiarrhythmic property Mean blood pressure(post drug) is compared to Lidocaine using doses(3 and 6 mg/kg); assay type: functional, Canis lupus familiaris; method in brief: as §2
Canis familiaris [9] = assay: (§3) Antiarrhythmic property His-Purkinje conduction time(post drug) is compared to lidocaine(2) using doses(3 and 6 mg/kg); assay type: functional, Canis lupus familiaris, His-Purkinje system; method in brief: as §1
Canis familiaris [10] = assay: Antiarrhythmic property His-Purkinje conduction time(drug free) is compared to lidocaine(2) using doses(3 and 6 mg/kg); assay type: functional, Canis lupus familiaris, His-Purkinje system; method in brief: as §1
Canis familiaris [11] = assay: (§4) Antiarrhythmic property ventricular effective refractory period(drug free) is compared to lidocaine(2) using doses(3 and 6 mg/kg); assay type: functional, Canis lupus familiaris, Heart; method in brief: as §2
Canis familiaris [12] = assay: Antiarrhythmic property Nonsustained ventricular tachycardia is compared to lidocaine(2) using dose of (3 and 6 mg/kg); assay type: functional, Canis lupus familiaris, Heart; method in brief: as §1
Canis familiaris [13] = assay: Tested for antiarrhythmic property by measuring ability to decrease heart rate(drug free) is compared to Lidocaine using doses (3 and 6 mg/kg).; assay type: functional, Canis lupus familiaris; method in brief: as §1
Canis familiaris [14] = assay: Tested for antiarrhythmic property by measuring ability to decrease heart rate(post drug) is compared to Lidocaine using doses(3 and 6 mg/kg).; assay type: functional, Canis lupus familiaris; method in brief: as §1
Canis familiaris [15] = assay: Tested for antiarrhythmic property by measuring ability to decrease Mean blood pressure (drug free) is compared to Lidocaine using doses(3 and 6 mg/kg).; assay type: functional, Canis lupus familiaris; method in brief: as §1
Canis familiaris [16] = assay: Tested for antiarrhythmic property by measuring ability to decrease Mean blood pressure(post drug) is compared to Lidocaine using doses(3 and 6 mg/kg); assay type: functional, Canis lupus familiaris; method in brief: as §1
Canis familiaris [17] = assay: as §3; assay type: functional, Canis lupus familiaris, His-Purkinje system; method in brief: as §1; remark: listed apart in the source
Canis familiaris [18] = assay: as §4; assay type: functional, Canis lupus familiaris, Heart; method in brief: as §1; remark: listed apart in the source
Canis familiaris [19] = assay: Antiarrhythmic property ventricular effective refractory period(post drug) is compared to lidocaine(2) using doses(3 and 6 mg/kg); assay type: functional, Canis lupus familiaris, Heart; method in brief: as §1
Canis familiaris [20] = assay: Tested for antiarrhythmic property by measuring ability to decrease heart rate(drug free) is compared to Lidocaine using doses (3 and 6 mg/kg); No effect; assay type: functional, organism-based; set-up: dose 6 mg/kg; conditions: Canis lupus familiaris; method in brief: as §1
Canis familiaris [21] = assay: Tested for antiarrhythmic property by measuring ability to decrease heart rate(post drug) is compared to Lidocaine using doses(3 and 6 mg/kg); No effect; assay type: functional, organism-based; set-up: dose 6 mg/kg; conditions: Canis lupus familiaris; method in brief: as §1
Canis familiaris [22] = assay: (§5) Antiarrhythmic property A-V nodal conduction time(drug free) is compared to lidocaine(2) using doses(3 and 6 mg/kg); No effect; assay type: functional, organism-based; set-up: dose 6 mg/kg; conditions: Canis lupus familiaris; Heart; method in brief: as §1
Canis familiaris [23] = assay: Antiarrhythmic property A-V nodal conduction time(post drug) is compared to lidocaine(2) using doses(3 and 6 mg/kg); No effect; assay type: functional, organism-based; set-up: dose 6 mg/kg; conditions: Canis lupus familiaris; Heart; method in brief: as §1
Canis familiaris [24] = assay: (§6) Antiarrhythmic property is compared to lidocaine(2) using doses(3 and 6 mg/kg). Time required for the ventricular myocardium to undergo depolarization and repolarization ((post drug); No effect; assay type: functional, organism-based; set-up: dose 6 mg/kg; conditions: Canis lupus familiaris; method in brief: as §1
Canis familiaris [25] = assay: (§7) Antiarrhythmic property is compared to lidocaine(2) using doses(3 and 6 mg/kg). Time required for the ventricular myocardium to undergo depolarization and repolarization (drug free); No effect; assay type: functional, organism-based; set-up: dose 6 mg/kg; conditions: Canis lupus familiaris; method in brief: as §1
Canis familiaris [26] = assay: Antiarrhythmic property His-Purkinje conduction time(drug free) is compared to lidocaine(2) using doses(3 and 6 mg/kg); No effect; assay type: functional, organism-based; set-up: dose 6 mg/kg; conditions: Canis lupus familiaris; His-Purkinje system; method in brief: as §1
Canis familiaris [27] = assay: Antiarrhythmic property His-Purkinje conduction time(post drug) is compared to lidocaine(2) using doses(3 and 6 mg/kg); No effect; assay type: functional, organism-based; set-up: dose 6 mg/kg; conditions: Canis lupus familiaris; His-Purkinje system; method in brief: as §1
Canis familiaris [28] = assay: Antiarrhythmic property A-V nodal conduction time(post drug) is compared to lidocaine(2) using dose (3 and 6 mg/kg); No effect; assay type: functional, organism-based; set-up: dose 6 mg/kg; conditions: Canis lupus familiaris; Heart; method in brief: as §2
Canis familiaris [29] = assay: as §6; assay type: functional, organism-based; set-up: dose 6 mg/kg; conditions: Canis lupus familiaris; method in brief: as §2; remark: listed apart in the source
Canis familiaris [30] = assay: as §7; assay type: functional, organism-based; set-up: dose 6 mg/kg; conditions: Canis lupus familiaris; method in brief: as §2; remark: listed apart in the source
Canis familiaris [31] = assay: as §5; assay type: functional, organism-based; set-up: dose 6 mg/kg; conditions: Canis lupus familiaris; Heart; method in brief: as §2; remark: listed apart in the source
Canis familiaris [32] = assay: Antiarrhythmic properties are compared to lidocaine(2) using doses(3 and 6 mg/kg). Time required for the ventricular myocardium to undergo depolarization and repolarization ((post drug); No effect; assay type: functional, organism-based; set-up: dose 6 mg/kg; conditions: Canis lupus familiaris; method in brief: as §2
Canis familiaris [33] = assay: Antiarrhythmic properties are compared to lidocaine(2) using doses(3 and 6 mg/kg). Time required for the ventricular myocardium to undergo depolarization and repolarization (drug free); No effect; assay type: functional, organism-based; set-up: dose 6 mg/kg; conditions: Canis lupus familiaris; method in brief: as §2
Canis familiaris [34] = assay: Antiarrhythmic property ventricular effective refractory period(drug free) is compared to lidocaine(2) using doses(3 and 6 mg/kg); No effect; assay type: functional, organism-based; set-up: dose 6 mg/kg; conditions: Canis lupus familiaris; Heart; method in brief: as §2
Canis familiaris [35] = assay: Antiarrhythmic property ventricular effective refractory period(post drug) is compared to lidocaine(2) using doses(3 and 6 mg/kg); No effect; assay type: functional, organism-based; set-up: dose 6 mg/kg; conditions: Canis lupus familiaris; Heart; method in brief: as §2

Compound: CC(C)N1CC2CN(C(C)C)CC(C1)C21SCCS1
- AH interval (Canis familiaris [1]): 75 ms
- QT (Canis familiaris [2]): 270 ms
- QT (Canis familiaris [3]): 236 ms
- AH interval (Canis familiaris [4]): 56 ms
- HR (Canis familiaris [5]): 154 beats min-1
- HR (Canis familiaris [6]): 105 beats min-1
- MBP (Canis familiaris [7]): 61 mmHg
- MBP (Canis familiaris [8]): 76 mmHg
- HV interval (Canis familiaris [9]): 40 ms
- HV interval (Canis familiaris [10]): 30 ms
- VERP (Canis familiaris [11]): 140 ms
- VERP (Canis familiaris [12]): 180 ms

Compound: CC(C)N1CC2CC(CN(C(=O)c3ccc(-n4ccnc4)cc3)C2)C1
- AH interval (Canis familiaris [1]): 66 ms
- QT (Canis familiaris [2]): 288 ms
- QT (Canis familiaris [3]): 196 ms
- HR (Canis familiaris [13]): 148 beats min-1
- HR (Canis familiaris [14]): 110 beats min-1
- AH interval (Canis familiaris [4]): 57 ms
- MBP (Canis familiaris [15]): 94 mmHg
- MBP (Canis familiaris [16]): 84 mmHg
- HV interval (Canis familiaris [10]): 32 ms
- HV interval (Canis familiaris [17]): 37 ms
- VERP (Canis familiaris [18]): 144 ms
- VERP (Canis familiaris [19]): 187 ms

Compound: CCN(CC)CC(=O)Nc1c(C)cccc1C [LIDOCAINE]
- HR (Canis familiaris [20]): inactive
- HR (Canis familiaris [21]): inactive
- AH interval (Canis familiaris [22]): inactive
- AH interval (Canis familiaris [23]): inactive
- QT interval (Canis familiaris [24]): inactive
- QT interval (Canis familiaris [25]): inactive
- MBP (Canis familiaris [15]): 105 mmHg
- MBP (Canis familiaris [16]): 84 mmHg
- HV interval (Canis familiaris [26]): inactive
- HV interval (Canis familiaris [27]): inactive
- VERP (Canis familiaris [18]): 142 ms
- VERP (Canis familiaris [19]): 167 ms

Compound: c1ccc(CN2CC3CSCC(C3)C2)cc1
- AH interval (Canis familiaris [28]): inactive
- QT (Canis familiaris [29]): inactive
- QT (Canis familiaris [30]): inactive
- AH interval (Canis familiaris [31]): inactive
- QT (Canis familiaris [32]): inactive
- QT (Canis familiaris [33]): inactive
- VERP (Canis familiaris [34]): inactive
- VERP (Canis familiaris [35]): inactive
